Results as given in ChEMBL document CHEMBL1157107, “Gastroprotective effect of carnosic acid gamma-lactone derivatives” (J Nat Prod, 2010).

Assays:
Mus musculus [1] = assay: Gastroprotective activity in Swiss albino mouse assessed as reduction in HCl/EtOH-induced gastric lesions at 40 mg/kg, po dosed 50 mins before HCl/EtOH challenge measured after 1 hr relative to control; type: functional, Stomach; design: scale not given: the % may be the effect or the level left
Outline: (§1)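 Male Swiss albino mice (30 ± 3 g) were randomized into groups of 7 and fasted 24 h with free water, then dosed orally. Controls received 12% Tween 80. Mice were killed 1 h after HCl/EtOH. Stomachs were inflated with saline, fixed in 5% formalin for 30 min and opened along the greater curvature. Lesion index was the summed lesion length (mm), compared with controls by ANOVA/Dunnett.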

MRC5 = assay: Cytotoxicity against human MRC5 cells after 24 hrs by neutral red uptake assay; type: cell-based; conditions: MRC5, 24 h
Outline: (§2)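 Confluent monolayers, seeded at 25 000 cells/mL, were used. MRC-5 and Hep G2 were grown in MEM and AGS in Ham F-12, all with 10% heat-inactivated FBS at 37 °C and 5% CO₂. Cells were exposed for 24 h to 0–1000 µM compound with 1% DMSO final. Viability was read by neutral red uptake as % of control, with quadruplicates in three separate experiments. IC50 was read graphically from dose-response curves.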

AGS = assay: Cytotoxicity against human AGS cells after 24 hrs by neutral red uptake assay; type: cell-based; outline: as §2
HepG2 = assay: Cytotoxicity against human HepG2 cells after 24 hrs by neutral red uptake assay; type: cell-based; conditions: HepG2, 24 h; outline: as §2
Mus musculus [2] = assay: Gastroprotective activity in Swiss albino mouse assessed as reduction in HCl/EtOH-induced gastric lesions at 10 mg/kg, po dosed 50 mins before HCl/EtOH challenge measured after 1 hr relative to control; type: functional, Stomach; design: scale not given: the % may be the effect or the level left; outline: as §1
Mus musculus [3] = assay: Gastroprotective activity in Swiss albino mouse assessed as reduction in HCl/EtOH-induced gastric lesions at 20 mg/kg, po dosed 50 mins before HCl/EtOH challenge measured after 1 hr relative to control; type: functional, Stomach; design: scale not given: the % may be the effect or the level left
Outline: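 Male Swiss albino mice (30 ± 3 g) were randomised into groups of 7 and fasted 24 h with free water. Dosing was oral at 10, 20 or 40 mg/kg; controls received 12% Tween 80. Mice were killed 1 h after HCl/EtOH, and stomachs were saline-inflated, fixed in 5% formalin for 30 min and opened. Lesion index is the summed lesion length (mm); % reduction is versus control. ANOVA with Dunnett's test.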

| SMILES | Activity (Mus musculus [1]) [%] | IC50 (MRC5) [µM] | IC50 (AGS) [µM] | IC50 (HepG2) [µM] | Activity (Mus musculus [2]) [%] | Activity (Mus musculus [3]) [%] |
| --- | --- | --- | --- | --- | --- | --- |
| CC(C)c1cc2c3c(c1OC(=O)CCCc1c[nH]c4ccccc14)OC(=O)[C@@]31CCCC(C)(C)[C@@H]1CC2 | 50 | 54.5 | 46.8 | 120 | – | – |
| CC(C)c1cc2c3c(c1OC(=O)CCC(=O)Oc1c(C(C)C)cc4c5c1OC(=O)[C@]51CCCC(C)(C)C1CC4)OC(=O)[C@@]31CCCC(C)(C)[C@@H]1CC2 (stereo partly specified) | 62 | > 1000 | 623 | > 1000 | – | – |
| CC(C)c1cc2c3c(c1OC(=O)c1ccccc1C(=O)Oc1c(C(C)C)cc4c5c1OC(=O)[C@]51CCCC(C)(C)C1CC4)OC(=O)[C@@]31CCCC(C)(C)[C@@H]1CC2 (stereo partly specified) | 15 | 678 | 375 | 611 | – | – |
| CC(C)c1cc2c3c(c1OC(=O)c1ccccc1)OC(=O)[C@@]31CCCC(C)(C)[C@@H]1CC2 | 48 | 512 | 503 | 510 | – | – |
| CCC(=O)Oc1c(C(C)C)cc2c3c1OC(=O)[C@@]31CCCC(C)(C)[C@@H]1CC2 | 59 | 125 | 113 | 196 | – | – |
| CC(C)C(=O)Oc1c(C(C)C)cc2c3c1OC(=O)[C@@]31CCCC(C)(C)[C@@H]1CC2 | 72 | 119 | 105 | 112 | – | – |
| CC(C)c1cc2c3c(c1OC(=O)CCl)OC(=O)[C@@]31CCCC(C)(C)[C@@H]1CC2 | 81 | 130 | 103 | 203 | – | – |
| CC(=O)Oc1c(C(C)C)cc2c3c1OC(=O)[C@@]31CCCC(C)(C)[C@@H]1CC2 | 62 | 290 | 275 | 294 | – | – |
| COc1c(C(C)C)cc2c(c1O)[C@@]1(C(=O)O)CCCC(C)(C)[C@@H]1CC2 | – | 54.9 | 45.2 | 43.5 | – | – |
| CCCCCCCCCCCCCCCC(=O)Oc1c(C(C)C)cc2c3c1OC(=O)[C@@]31CCCC(C)(C)[C@@H]1CC2 | 65 | > 1000 | > 1000 | > 1000 | – | – |
| CC(C)c1cc2c3c(c1OC(=O)Cc1c[nH]c4ccccc14)OC(=O)[C@@]31CCCC(C)(C)[C@@H]1CC2 | 51 | 109 | 85.6 | 251 | – | – |
| CCCCCCCCCCCC(=O)Oc1c(C(C)C)cc2c3c1OC(=O)[C@@]31CCCC(C)(C)[C@@H]1CC2 | 36 | > 1000 | 413 | > 1000 | – | – |
| CCCC(=O)Oc1c(C(C)C)cc2c3c1OC(=O)[C@@]31CCCC(C)(C)[C@@H]1CC2 | 82 | 44.4 | 99.5 | 56.1 | – | – |
| CCCCC/C=C/C/C=C/CCCCCCCC(=O)Oc1c(C(C)C)cc2c3c1OC(=O)[C@@]31CCCC(C)(C)[C@@H]1CC2 | 45 | 293 | 253 | 289 | – | – |
| CCCCCCCC/C=C/CCCCCCCC(=O)Oc1c(C(C)C)cc2c3c1OC(=O)[C@@]31CCCC(C)(C)[C@@H]1CC2 | 70 | > 1000 | 822 | > 1000 | – | – |
| CC(C)c1cc2c3c(c1O)OC(=O)[C@@]31CCCC(C)(C)[C@@H]1CC2 | 59.5 | 293 | 246 | 240 | 20.8 | 30.6 |
| CC(C)c1cc2c3c(c1OC(=O)Cc1ccccc1)OC(=O)[C@@]31CCCC(C)(C)[C@@H]1CC2 | 44 | 516 | 133 | 522 | – | – |
| CC(C)c1cc2c3c(c1OC(=O)c1cccnc1)OC(=O)[C@@]31CCCC(C)(C)[C@@H]1CC2 | 9 | 296 | 280 | 264 | – | – |
| COc1c(C(C)C)cc2c3c1OC(=O)[C@@]31CCCC(C)(C)[C@@H]1CC2 | 71 | 31.9 | 26.7 | 58.1 | – | – |
| CC(C)c1cc2c(c(O)c1O)[C@@]1(C(=O)O)CCCC(C)(C)[C@@H]1CC2 [CARNOSIC ACID] | – | 21.8 | 89.8 | 41.3 | – | – |
| Cc1c(OCC(F)(F)F)ccnc1C[S+]([O-])c1nc2ccccc2[nH]1 (stereo unspecified) [LANSOPRAZOLE] | – | – | – | – | – | 80 |
